According to ChEMBL document CHEMBL3120102, “Structure-based design, synthesis and biological evaluation of novel anthra[1,2-d]imidazole-6,11-dione homologues as potential antitumor agents” (2013):

Tests used:
Assay type in all cases: functional
SN12C = test: Cytotoxicity against human SN12C cells assessed as growth inhibition after 48 hrs by SRB assay
How it was run: (§1)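 NCI 60-cell-line screen, two stages. Five-dose testing at […]. Cellular protein measured by sulforhodamine B colorimetry after 48 h drug exposure. A time-zero control and drug-free plates are used to derive GI50, TGI and LC50 from dose-response curves plotted as log10 concentration per cell line.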

NCI-H522 = test: Cytotoxicity against human NCI-H522 cells assessed as growth inhibition after 48 hrs by SRB assay
How it was run: (§2)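 NCI 60-cell-line screen, five-dose stage: each cell line exposed for 48 h to five concentrations spanning five log steps; cellular protein measured by sulforhodamine B colorimetry. A time-zero cell control and plates without drug are used to derive GI50, TGI and LC50 from log-concentration dose-response curves.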

A549 = test: Cytotoxicity against human A549 cells assessed as growth inhibition after 48 hrs by SRB assay
How it was run: (§3)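 NCI 60-cell-line five-dose screen at […]. Drug exposure was 48 h, followed by sulforhodamine B protein staining. GI50, TGI and LC50 were calculated against a time-zero control and untreated plates, with dose–response curves plotted from log10 concentration.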

RXF 393 = test: Cytotoxicity against human RXF393 cells assessed as growth inhibition after 48 hrs by SRB assay; how it was run: as §2
[1] = (§4) Cytotoxicity against human OVCAR5 cells assessed as growth inhibition after 48 hrs by SRB assay; conditions: OVCAR-5, 48 h; how it was run: as §2
OVCAR-5 = test: as §4; how it was run: as §2
M14 = test: Cytotoxicity against human M14 cells assessed as growth inhibition after 48 hrs by SRB assay; how it was run: as §3
SK-OV-3 = test: Cytotoxicity against human SKOV3 cells assessed as growth inhibition after 48 hrs by SRB assay; how it was run: as §2
T47D = test: Cytotoxicity against human T47D cells assessed as growth inhibition after 48 hrs by SRB assay; how it was run: as §1
CCRF-CEM = test: Cytotoxicity against human CCRF-CEM cells assessed as growth inhibition after 48 hrs by SRB assay; how it was run: as §3
SK-MEL-2 = test: Cytotoxicity against human SK-MEL-2 cells assessed as growth inhibition after 48 hrs by SRB assay; how it was run: as §2
[2] = (§5) Cytotoxicity against human NCI-ADR-RES cells assessed as growth inhibition after 48 hrs by SRB assay; how it was run: as §2
NCI/ADR-RES = test: as §5; how it was run: as §2
MDA-MB-231 = test: Cytotoxicity against human MDA-MB-231 cells assessed as growth inhibition after 48 hrs by SRB assay; how it was run: as §2
TK-10 = test: Cytotoxicity against human TK10 cells assessed as growth inhibition after 48 hrs by SRB assay; how it was run: as §1
MOLT-4 = test: Cytotoxicity against human MOLT4 cells assessed as growth inhibition after 48 hrs by SRB assay; how it was run: as §2
RPMI-8226 = test: Cytotoxicity against human RPMI8226 cells assessed as growth inhibition after 48 hrs by SRB assay; how it was run: as §2
HOP-62 = test: Cytotoxicity against human HOP62 cells assessed as growth inhibition after 48 hrs by SRB assay; how it was run: as §3
KM12 = test: Cytotoxicity against human KM12 cells assessed as growth inhibition after 48 hrs by SRB assay; how it was run: as §3
NCI-H460 = test: Cytotoxicity against human NCI-H460 cells assessed as growth inhibition after 48 hrs by SRB assay; how it was run: as §2
MDA-MB-435 = test: Cytotoxicity against human MDA-MB-435 cells assessed as growth inhibition after 48 hrs by SRB assay; how it was run: as §2
U-251 = test: Cytotoxicity against human U251 cells assessed as growth inhibition after 48 hrs by SRB assay; how it was run: as §1
K562 = test: Cytotoxicity against human K562 cells assessed as growth inhibition after 48 hrs by SRB assay; how it was run: as §3
SW-620 = test: Cytotoxicity against human SW620 cells assessed as growth inhibition after 48 hrs by SRB assay; how it was run: as §1
CAKI-1 = test: Cytotoxicity against human CAKI-1 cells assessed as cell growth at 10 uM after 48 hrs by SRB assay; conditions: CAKI-1, 48 h, read-out: Activity
DU-145 = test: Cytotoxicity against human DU145 cells assessed as growth inhibition after 48 hrs by SRB assay; how it was run: as §3
MCF7 = test: Cytotoxicity against human MCF7 cells assessed as growth inhibition after 48 hrs by SRB assay; how it was run: as §2
SNB-75 = test: Cytotoxicity against human SNB75 cells assessed as growth inhibition after 48 hrs by SRB assay; how it was run: as §1

CCSc1nc2ccc3c(c2[nH]1)C(=O)c1ccccc1C3=O
-8.01%: growth at 10 µM (CAKI-1)
84.9 µM: TGI (SNB-75; SNB-75, 48 h)
8.04 µM: GI50 [2]
13.5 µM: GI50 (K562; K562, 48 h)
20.7 µM: GI50 (MDA-MB-231; MDA-MB-231, 48 h)
5.49 µM: GI50 (NCI-H460; NCI-H460, 48 h)
7.02 µM: GI50 (DU-145; DU-145, 48 h)
19.5 µM: GI50 (U-251; U-251, 48 h)
active: growth inhibition (GI) (SN12C) Dose-dependent effect | growth inhibition (GI) (NCI-H522) Dose-dependent effect | growth inhibition (GI) (A549) Dose-dependent effect | growth inhibition (GI) (RXF 393) Dose-dependent effect | growth inhibition (GI) (OVCAR-5) Dose-dependent effect | growth inhibition (GI) (M14) Dose-dependent effect | growth inhibition (GI) (SK-OV-3) Dose-dependent effect | growth inhibition (GI) (T47D) Dose-dependent effect | growth inhibition (GI) (CCRF-CEM) Dose-dependent effect | growth inhibition (GI) (SK-MEL-2) Dose-dependent effect | growth inhibition (GI) (NCI/ADR-RES) Dose-dependent effect | growth inhibition (GI) (MDA-MB-231) Dose-dependent effect | growth inhibition (GI) (TK-10) Dose-dependent effect | growth inhibition (GI) (MOLT-4) Dose-dependent effect | growth inhibition (GI) (RPMI-8226) Dose-dependent effect | growth inhibition (GI) (HOP-62) Dose-dependent effect | growth inhibition (GI) (KM12) Dose-dependent effect | growth inhibition (GI) (NCI-H460) Dose-dependent effect | growth inhibition (GI) (MDA-MB-435) Dose-dependent effect | growth inhibition (GI) (U-251) Dose-dependent effect | growth inhibition (GI) (K562) Dose-dependent effect | growth inhibition (GI) (SW-620) Dose-dependent effect | growth inhibition (GI) (DU-145) Dose-dependent effect | growth inhibition (GI) (MCF7) Dose-dependent effect | growth inhibition (GI) (SNB-75) Dose-dependent effect
7.4 µM: GI50 (TK-10; TK-10, 48 h)
2.83 µM: GI50 (RPMI-8226; RPMI-8226, 48 h)
4.07 µM: GI50 (NCI-H522; NCI-H522, 48 h)
6.25 µM: GI50 [1]
3.8 µM: GI50 (SK-OV-3; SK-OV-3, 48 h)
10.3 µM: GI50 (SN12C)
5.62 µM: GI50 (M14; M14, 48 h)
5.17 µM: GI50 (RXF 393; RXF 393, 48 h)
25.9 µM: GI50 (HOP-62; HOP-62, 48 h)
> 100 µM: TGI (SN12C) | CC50 (SN12C; read-out: LC50 (the source's name)) | TGI (NCI-H522; NCI-H522, 48 h) | CC50 (NCI-H522; NCI-H522, 48 h, read-out: LC50 (the source's name)) | LC50 (concentration killing 50% of cells) (A549; A549, 48 h) | TGI (A549; A549, 48 h) | TGI (RXF 393; RXF 393, 48 h) | CC50 (RXF 393; RXF 393, 48 h, read-out: LC50 (the source's name)) | LC50 [1] | TGI [1] | LC50 (M14; M14, 48 h) | TGI (M14; M14, 48 h) | LC50 (concentration killing 50% of cells present at time zero) (SK-OV-3; SK-OV-3, 48 h) | TGI (SK-OV-3; SK-OV-3, 48 h) | LC50 (T47D) | TGI (T47D) | LC50 (CCRF-CEM) | TGI (CCRF-CEM) | LC50 (50% lethal concentration) (SK-MEL-2; SK-MEL-2, 48 h) | TGI (SK-MEL-2; SK-MEL-2, 48 h) | LC50 (concentration causing 50% net cell kill) [2] | TGI [2] | LC50 (MDA-MB-231; MDA-MB-231, 48 h) | TGI (MDA-MB-231; MDA-MB-231, 48 h) | LC50 (TK-10; TK-10, 48 h) | TGI (TK-10; TK-10, 48 h) | LC50 (50% lethal concentration) (MOLT-4; MOLT-4, 48 h) | TGI (MOLT-4; MOLT-4, 48 h) | LC50 (concentration causing 50% net cell kill) (RPMI-8226; RPMI-8226, 48 h) | TGI (RPMI-8226; RPMI-8226, 48 h) | LC50 (concentration killing 50% of cells relative to time zero) (HOP-62; HOP-62, 48 h) | TGI (HOP-62; HOP-62, 48 h) | TGI (KM12; KM12, 48 h) | CC50 (KM12; KM12, 48 h, read-out: LC50 (the source's name)) | LC50 (NCI-H460; NCI-H460, 48 h) | TGI (NCI-H460; NCI-H460, 48 h) | LC50 (MDA-MB-435; MDA-MB-435, 48 h) | TGI (MDA-MB-435; MDA-MB-435, 48 h) | TGI (U-251; U-251, 48 h) | CC50 (U-251; U-251, 48 h, read-out: LC50 (the source's name)) | TGI (K562; K562, 48 h) | CC50 (K562; K562, 48 h, read-out: LC50 (the source's name)) | GI50 (SW-620; SW-620, 48 h) | LC50 (SW-620; SW-620, 48 h) | TGI (SW-620; SW-620, 48 h) | TGI (DU-145; DU-145, 48 h) | CC50 (DU-145; DU-145, 48 h, read-out: LC50 (the source's name)) | LC50 (concentration killing 50% of cells) (MCF7; MCF7, 48 h) | TGI (MCF7; MCF7, 48 h) | LC50 (SNB-75; SNB-75, 48 h)
4.05 µM: GI50 (MOLT-4; MOLT-4, 48 h)
10.1 µM: GI50 (SNB-75; SNB-75, 48 h)
3.66 µM: GI50 (CCRF-CEM)
4.84 µM: GI50 (MCF7; MCF7, 48 h)
76.5 µM: GI50 (MDA-MB-435; MDA-MB-435, 48 h)
5.1 µM: GI50 (SK-MEL-2; SK-MEL-2, 48 h)
8.43 µM: GI50 (KM12; KM12, 48 h)
9.67 µM: GI50 (A549; A549, 48 h)
4.21 µM: GI50 (T47D)
